Legend:
[1] = biological target: MAP-rich porcine β-tubulin (70% β-tubulin, 30% MAPs) (Sus scrofa, UniProt P02554); assay: Tubulin polymerization light-scattering; format: biochemical; conditions: 2 mg/mL porcine β-tubulin, 1 mM GTP, 37 °C
[2] = biological target: T1, SaFtsZ (Staphylococcus aureus, UniProt P0A031); assay: FtsZ polymerization light-scattering; format: biochemical, S. aureus
T1 sequence (P0A031 1-390): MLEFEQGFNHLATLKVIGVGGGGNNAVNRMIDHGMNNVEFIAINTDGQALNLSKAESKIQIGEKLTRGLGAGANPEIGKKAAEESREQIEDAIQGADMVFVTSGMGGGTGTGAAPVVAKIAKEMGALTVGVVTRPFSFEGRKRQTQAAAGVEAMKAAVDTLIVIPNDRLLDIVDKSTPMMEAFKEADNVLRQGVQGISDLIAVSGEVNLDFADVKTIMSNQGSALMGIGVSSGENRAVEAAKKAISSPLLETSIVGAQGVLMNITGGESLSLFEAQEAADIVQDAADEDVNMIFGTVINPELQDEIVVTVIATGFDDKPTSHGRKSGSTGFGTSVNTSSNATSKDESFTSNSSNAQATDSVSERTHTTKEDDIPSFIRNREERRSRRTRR

[3] = biological target: E. faecalis FtsZ (EfFtsZ) (Enterococcus faecalis, UniProt O08439); assay: Fluorescence anisotropy determination of compound-FtsZ binding affinity, EfFtsZ
[4] = biological target: T2, E185A mutant SaFtsZ (Staphylococcus aureus, UniProt P0A031, E185A); assay: Fluorescence anisotropy binding affinity, E185A mutant SaFtsZ; design: species or system S. aureus; conditions: ratio of Kd values
[5] = biological target: T3, I228R mutant SaFtsZ (Staphylococcus aureus, UniProt P0A031, I228R); assay: Fluorescence anisotropy binding affinity, I228R mutant SaFtsZ; design: species or system S. aureus; conditions: ratio of Kd values
[6] = biological target: T4, EcFtsZ (Escherichia coli, UniProt P0A9A6); assay: FtsZ polymerization light-scattering; format: biochemical, E. coli; conditions: compound 0 to 40 μg/mL, 10 μM protein, 1 mM GTP, 25 °C
T4 sequence (P0A9A6 whole entry): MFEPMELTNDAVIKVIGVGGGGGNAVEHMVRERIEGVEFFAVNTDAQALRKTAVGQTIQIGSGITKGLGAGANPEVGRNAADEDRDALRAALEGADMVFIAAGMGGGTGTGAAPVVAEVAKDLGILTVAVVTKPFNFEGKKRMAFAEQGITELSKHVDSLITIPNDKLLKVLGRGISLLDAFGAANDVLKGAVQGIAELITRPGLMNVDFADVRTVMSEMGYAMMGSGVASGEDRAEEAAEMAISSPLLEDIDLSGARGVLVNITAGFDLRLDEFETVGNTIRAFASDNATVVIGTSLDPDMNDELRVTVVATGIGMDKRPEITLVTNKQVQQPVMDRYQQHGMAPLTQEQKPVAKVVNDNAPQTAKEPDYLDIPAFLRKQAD

[7] = biological target: EfFtsZ (Enterococcus faecalis, UniProt O08439); assay: FtsZ polymerization light-scattering; format: biochemical, E. faecalis; conditions: compound 0 to 40 μg/mL, 10 μM protein, 1 mM GTP, 25 °C
[8] = biological target: T2, E185A mutant SaFtsZ; assay: FtsZ polymerization light-scattering; format: biochemical, S. aureus
[9] = biological target: T3, I228R mutant SaFtsZ; assay: FtsZ polymerization light-scattering; format: biochemical, S. aureus
[10] = biological target: G196A mutant SaFtsZ (Staphylococcus aureus, UniProt P0A031, G196A); assay: FtsZ polymerization light-scattering; format: biochemical, S. aureus; conditions: G196A mutant (not shown)
[11] = biological target: SaFtsZ-bound BoGTPγS (GTP binding pocket) (Staphylococcus aureus, UniProt P0A031); assay: BoGTPγS fluorescence anisotropy competition assay, SaFtsZ; conditions: 1 μM BoGTPγS, 5 μM FtsZ, competitor 0 to 40 μM
Procedure, shortened: (§1)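 Competition anisotropy assay: 1 μM BODIPY-GTPγS with 0 or 5 μM FtsZ, plus test compound or unlabeled GTP (0–40 μM), in 50 mM Tris·HCl pH 7.4, 50 mM KCl, 2 mM magnesium acetate. After 5 min at 25 °C, probe anisotropy was read (ex 488/em 510 nm, 4 nm bandwidths), compared with FtsZ-free probe. Triplicates averaged.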

[12] = biological target: EcFtsZ-bound BoGTPγS (GTP binding pocket) (Escherichia coli, UniProt P0A9A6); assay: BoGTPγS fluorescence anisotropy competition assay, EcFtsZ; design: species or system E. coli; conditions: 1 μM BoGTPγS, 5 μM FtsZ, competitor 0 to 40 μM
EcFtsZ-bound BoGTPγS (GTP binding pocket), sequence (P0A9A6 whole entry): as above
Procedure, shortened: as §1

[13] = biological target: EfFtsZ-bound BoGTPγS (GTP binding pocket) (Enterococcus faecalis, UniProt O08439); assay: BoGTPγS fluorescence anisotropy competition assay, EfFtsZ; design: species or system E. faecalis; conditions: 1 μM BoGTPγS, 5 μM FtsZ, competitor 0 to 40 μM
[14] = biological target: T1, SaFtsZ; assay: Transmission electron microscopy of compound-induced FtsZ polymers, SaFtsZ; format: biochemical; conditions: 20 μg/mL
[15] = biological target: T4, EcFtsZ; assay: Transmission electron microscopy of compound-induced FtsZ polymers, EcFtsZ; format: biochemical, E. coli; conditions: 20 μg/mL
[16] = test system: S. aureus 8325-4 (MSSA); assay: Time-kill assay; format: cell-based; conditions: for reduction of bacterial number (CFUs): 8 × MIC (8 μg/mL)
Procedure, shortened: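 Exponential-phase S. aureus 8325-4 was diluted in cation-adjusted Mueller-Hinton broth to 10^5–10^6 CFU/mL, with DMSO as vehicle control. Cultures were shaken at 37 °C and sampled at 0, 2, 4 and 6 h. Samples were plated on tryptic soy agar, centrifuged and resuspended when undiluted to avoid carry-over. Colonies were counted after 24 h at 37 °C.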

[17] = test system: S. aureus 8325-4 (MSSA); format: cell-based; conditions: after 12 incubation cycles
[18] = test system: S. aureus; assay: Emergence of resistance, large inoculum approach; format: cell-based; conditions: ~3 × 10^9 CFU/mL S. aureus on TSA plates with agent at 4- to 32-fold MIC; 24 h
[19] = test system: E. coli N43 (acrA1)
[20] = test system: S. aureus; conditions: known from literature; cited from earlier work
[21] = biological target: T4, EcFtsZ; conditions: previously reported; cited from earlier work
[22] = biological target: S. aureus FtsZ (SaFtsZ), wild-type (Staphylococcus aureus, UniProt P0A031); format: binding
[23] = biological target: E. coli FtsZ (EcFtsZ) (Escherichia coli, UniProt P0A9A6); assay: Fluorescence anisotropy determination of compound-FtsZ binding affinity, EcFtsZ
E. coli FtsZ (EcFtsZ), sequence (P0A9A6 whole entry): as above

MAP-rich porcine β-tubulin (70% β-tubulin, 30% MAPs), sequence (P02554 whole entry): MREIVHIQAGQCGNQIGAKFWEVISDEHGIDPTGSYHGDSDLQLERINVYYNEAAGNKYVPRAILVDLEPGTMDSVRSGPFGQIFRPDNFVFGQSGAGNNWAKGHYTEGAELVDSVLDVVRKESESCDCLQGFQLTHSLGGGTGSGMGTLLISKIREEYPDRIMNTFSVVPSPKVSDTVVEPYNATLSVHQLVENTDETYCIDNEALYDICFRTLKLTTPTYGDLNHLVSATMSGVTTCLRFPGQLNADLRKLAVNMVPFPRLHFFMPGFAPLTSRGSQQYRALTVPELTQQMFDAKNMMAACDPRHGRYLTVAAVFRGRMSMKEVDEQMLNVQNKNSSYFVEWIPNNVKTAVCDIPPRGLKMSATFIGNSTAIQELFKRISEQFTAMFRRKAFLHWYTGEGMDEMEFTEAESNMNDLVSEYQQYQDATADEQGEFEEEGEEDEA
MAP-rich porcine β-tubulin (70% β-tubulin, 30% MAPs), sequence (P02550 whole entry partner): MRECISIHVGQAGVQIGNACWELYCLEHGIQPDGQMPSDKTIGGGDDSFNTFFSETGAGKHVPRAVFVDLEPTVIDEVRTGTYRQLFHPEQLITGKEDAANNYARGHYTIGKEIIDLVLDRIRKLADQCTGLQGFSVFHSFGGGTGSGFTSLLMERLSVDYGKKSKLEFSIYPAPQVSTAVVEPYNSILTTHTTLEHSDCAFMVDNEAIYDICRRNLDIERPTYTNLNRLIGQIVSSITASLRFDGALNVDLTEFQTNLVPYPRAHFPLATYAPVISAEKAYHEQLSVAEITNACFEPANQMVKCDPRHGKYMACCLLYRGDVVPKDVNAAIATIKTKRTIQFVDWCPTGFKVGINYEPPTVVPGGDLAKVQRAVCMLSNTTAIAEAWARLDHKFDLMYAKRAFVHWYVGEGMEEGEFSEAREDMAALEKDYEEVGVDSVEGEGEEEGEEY

For `CC(=O)O[C@H]1C(=O)[C@@]2(C)[C@H]([C@H](OC(=O)c3ccccc3)[C@]3(O)C[C@H](OC(=O)[C@H](O)[C@@H](NC(=O)c4ccccc4)c4ccccc4)C(C)=C1C3(C)C)[C@]1(OC(C)=O)CO[C@@H]1C[C@@H]2O` [paclitaxel], which “impact on tubulin polymerization (A340)” value ([1]; 25 μg/mL) is on record?
Its value is “expected stimulatory impact”.

With `CCC[C@@H]1C[C@@H](C(=O)N[C@@H]([C@H]2O[C@H](SC)[C@H](O)[C@@H](O)[C@H]2O)[C@H](C)Cl)N(C)C1.Cl` [clindamycin, reference compound] as the compound, how does the “extent of stimulation of FtsZ polymerization (A340)” value ([2]; SaFtsZ, 40 μg/mL compound or comparator drug) read?
Its value is “negligible impact”.

Which “affinity for EfFtsZ lower than affinity for SaFtsZ and EcFtsZ” value ([3]; ratio of Kd values) does the source give for `CC(C)(C)c1ccc(-c2cccc(CNC(=N)N)c2)cc1` [compound 13, 1-((4′-(tert-Butyl)-[1,1′-biphenyl]-3-yl)methyl)guanidine] here?
Its value is “approximately 6 fold”.

What about the “affinity for E185A mutant lower than for wild-type SaFtsZ” value [4] of the same compound?
The value was “approximately 10 fold”.

And the “affinity for I228R mutant lower than for wild-type SaFtsZ” value [5]?
Its value is “approximately 10 fold”.

And the “impact on FtsZ polymerization dynamics (A340)” value ([2]; SaFtsZ, compound 0 to 40 μg/mL, 10 μM protein, 1 mM GTP, 25 °C)?
The value was “increases both the kinetics and extent”.

And the “impact on SaFtsZ polymerization (A340)” value ([2]; wild-type SaFtsZ, 10 μg/mL)?
Its value is “stimulatory impact”.

What about the “impact on FtsZ polymerization dynamics (A340)” value [6] of the same compound?
Its value is “increases both the kinetics and extent”.

What about the “impact on FtsZ polymerization dynamics (A340)” value [7] of the same compound?
The value was “increases both the kinetics and extent”.

And the “impact on SaFtsZ polymerization (A340)” value ([8]; 10 μg/mL)?
Its value is “essentially no effect”.

And the “magnitude of stimulation of SaFtsZ polymerization (A340)” value ([8]; 20 μg/mL)?
The value was “markedly lower than that observed for wild-type SaFtsZ”.

What about the “impact on SaFtsZ polymerization (A340)” value ([9]; 10 μg/mL) of the same compound?
The value was “essentially no effect”.

And the “magnitude of stimulation of SaFtsZ polymerization (A340)” value ([9]; 20 μg/mL)?
Its value is “markedly lower than that observed for wild-type SaFtsZ”.

And the “effect of G196A mutation on stimulation of SaFtsZ polymerization by compound” value [10]?
Its value is “negligible effect”.

What about the “effect on anisotropy of FtsZ-bound BoGTPγS” value [11] of the same compound?
The value was “does not significantly alter the anisotropy”.

What about the “effect on anisotropy of FtsZ-bound BoGTPγS” value [12] of the same compound?
The value was “does not significantly alter the anisotropy”.

What about the “effect on anisotropy of FtsZ-bound BoGTPγS” value [13] of the same compound?
Its value is “does not significantly alter the anisotropy”.

What about the “FtsZ polymer assembly and bundling by EM” value [14] of the same compound?
Its value is “promotes both the assembly and bundling of SaFtsZ polymers”.

And the “FtsZ polymer assembly and bundling by EM” value [15]?
The value was “promoting only the assembly, and not the bundling, of EcFtsZ polymers”.

What about the “reduction of bacterial number (CFUs)” value ([16]; within 2 h) of the same compound?
Its value is “three logs”.

And the “reduction of bacterial number (CFUs)” value ([16]; within 6 h)?
Its value is “four logs”.

What about the “rate of kill relative to vancomycin” value ([16]; both agents at 8 × MIC) of the same compound?
The value was “approximately 100 times”.

And the “change of MIC over repeated incubation cycles” value [17]?
The value was “did not change to any significant degree”.

And the “agent-containing plates on which colonies were observed” value [18]?
The value was “none”.

What about the “impact on tubulin polymerization (A340)” value ([1]; 40 μg/mL) of the same compound?
The value was “negligible impact”.

What about the “AcrAB efflux pump substrate (inferred from MIC N43 vs W4573)” value [19] of the same compound?
Its value is “substrate for the AcrAB efflux transporter”.

What does the source list for `CO[C@H]1/C=C/O[C@@]2(C)Oc3c(C)c(O)c4c(O)c(c(/C=N/N5CCN(C)CC5)c(O)c4c3C2=O)NC(=O)/C(C)=C\C=C\[C@H](C)[C@H](O)[C@@H](C)[C@@H](O)[C@@H](C)[C@H](OC(C)=O)[C@@H]1C` [rifampicin, reference compound]?
agent-containing plates on which colonies were observed [18]: 100%; rate of induced spontaneous mutants in S. aureus [20]: 10^−6 to 10^−8

For `NC(=O)c1c(F)ccc(OCc2nc3cc(Cl)cnc3s2)c1F` [PC190723], which “impact on EcFtsZ polymerization” value [21] is on record?
Its value is “does not affect the polymerization”.

Which “binding to FtsZ (qualitative; Kd not quantifiable)” value [22] does the source give for `CC(C)(C)c1ccc(-c2ccnc(CNC(=N)N)c2)cc1` [compound 14, 1-((4-(4-(tert-Butyl)phenyl)pyridin-2-yl)methyl)guanidine] here?
Its value is “weak nature of the binding interactions”.

What about the “binding to FtsZ (qualitative; Kd not quantifiable)” value [23] of the same compound?
The value was “weak nature of the binding interactions”.

And the “binding to FtsZ (qualitative; Kd not quantifiable)” value ([3]; EfFtsZ)?
The value was “weak nature of the binding interactions”.

And the “AcrAB efflux pump substrate (inferred from MIC N43 vs W4573)” value [19]?
The value was “substrates of the AcrAB efflux pump”.

From paper PMC3969268 (Journal of medicinal chemistry, 2012)
